Legend:
Rattus norvegicus [1] = assay: Volume of excreted urine in 5 hr after administration in 4% water loaded rats; format: functional
In short: (§1)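 Fasted (16 h) conscious male Wistar rats, without water load or loaded by stomach catheter with tap water at 4% of body weight, then dosed subcutaneously at 50 nmol/kg (saline control). Urine collected in individual metabolic cages and total volume recorded over 5 h. Groups of 4–5 rats, 2–3 independent days; mean ± SEM.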

Rattus norvegicus [2] = assay: In vivo pressor response in rats; format: functional
In short: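 Vasopressor test in phenoxybenzamine-treated male Wistar rats against a synthetic arginine vasopressin standard. Activity came from comparing threshold doses of standard and analogue on dose–response curves. Averages of 3–5 experiments.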

Rattus norvegicus [3] = assay: In vivo uterotonic activity in rats; format: functional
In short: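 In vivo uterotonic test in Wistar rats estrogenized 24–48 h before the experiment, with compounds given intravenously. Synthetic oxytocin served as standard. Activity came from comparing threshold doses on dose–response curves. Averages of 3–5 experiments, in IU/mg.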

Rattus norvegicus [4] = assay: Excreted total Na+ in 0% water loaded rats after administration of the compound; format: functional
In short: (§2)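 Conscious male Wistar rats fasted 16 h, given either no water load or tap water at 4% of body weight by stomach catheter; compound given subcutaneously at 50 nmol/kg right after loading. Rats kept in individual metabolic cages, urine collected over 5 h; total Na+ and K+ measured by flame spectrophotometry. Groups of 4–5 rats, 2–3 independent days; mean ± SEM.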

Rattus norvegicus [5] = assay: Volume of excreted urine in 5 h after administration in 0% water loaded rats; format: functional; in short: as §1
Rattus norvegicus [6] = assay: Excreted total Na+ in 4% water loaded rats after administration of the compound; format: functional; in short: as §2
Rattus norvegicus [7] = organism: Rattus norvegicus; assay: In vitro uterotonic activity was determined; format: functional
In short: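 Uterine preparations from Wistar rats estrogenized 24–48 h beforehand were tested in vitro without magnesium ions. Synthetic oxytocin served as standard. Single or cumulative dose–response curves were built, and activity was obtained by comparing threshold doses of standard and analogue. Averages of 3–5 experiments, in IU/mg.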

Rattus norvegicus [8] = assay: In vivo antidiuretic in conscious rats; format: functional, Urine
In short: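 Modified Burn test in conscious male Wistar rats fasted 16 h and loaded orally by catheter with tap water (4% of body weight). Compounds or saline injected subcutaneously at 1–100 nmol/kg. Urine collected over 5 h in metabolic cages. Groups of 4–5 rats; each dose run in 2–3 independent experiments.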

Rattus norvegicus [9] = assay: Excreted total K+ in 4% water loaded rats after administration of the compound; format: functional, organism-based; in short: as §2
Rattus norvegicus [10] = organism: Rattus norvegicus; assay: diuresis half-time in 4% water loaded rats; format: functional, organism-based
In short: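 After a 16-h fast, conscious male Wistar rats received tap water at 4% of body weight by stomach catheter, then compound subcutaneously at 50 nmol/kg. Urine output followed every 15 min for 5 h in metabolic cages. Half-time taken as the time at which half the water load was excreted. Mean ± SEM.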

Rattus norvegicus [11] = assay: Excreted total K+ in 0% water loaded rats after administration of the compound; format: functional, organism-based; in short: as §2
Rattus norvegicus [12] = assay: Volume of excreted urine in 5 hr after administration in 0% water loaded rats; format: functional; in short: as §1
Rattus norvegicus [13] = assay: In vivo antidiuretic in anesth rats; format: functional, Urine

Row | SMILES | Volume of urine (Rattus norvegicus [1]) [mL] | Pressor response (Rattus norvegicus [2]) [IU mg-1] | Uterotonic activity (Rattus norvegicus [3]) [IU mg-1] | Na (Rattus norvegicus [4]) [µmol] | Volume of urine (Rattus norvegicus [5]) [mL] | Na (Rattus norvegicus [6]) [µmol] | Uterotonic activity (Rattus norvegicus [7]) [IU mg-1] | Antidiuretic activity (Rattus norvegicus [8]) [%] | K (Rattus norvegicus [9]) [µmol] | T1/2 (Rattus norvegicus [10]) [h] | K (Rattus norvegicus [11]) [µmol] | Volume of urine (Rattus norvegicus [12]) [mL] | Antidiuretic activity (Rattus norvegicus [13]) [IU mg-1]
1 | CC[C@@H](C)[C@H]1NC(=O)CC2(CCCCC2)SSC[C@H](N)C(=O)N[C@@H](Cc2ccc(O)cc2)C(=O)N[C@@H]([C@@H](C)CC)C(=O)N[C@@H](CCC(N)=O)C(=O)N[C@@H](CC(N)=O)C(=O)N[C@H](C(=O)N2CCC[C@H]2C(=O)N[C@@H](CC(C)C)C(=O)NCC(N)=O)CSSC[C@@H](C(=O)N2CCC[C@H]2C(=O)N[C@@H](CCCN=C(N)N)C(=O)NCC(N)=O)NC(=O)[C@H](CC(N)=O)NC(=O)[C@H]([C@@H](C)CC)NC(=O)[C@H](Cc2ccccc2)NC1=O | 14.2 | 0 | 1.1 | 762 | 9.4 | 375 | 0.22 | – | – | – | – | – | –
2 | CC[C@H](C)[C@@H]1NC(=O)[C@H](Cc2ccc(O)cc2)NC(=O)[C@@H](N)CSSC[C@@H](C(=O)N2CCC[C@H]2C(=O)N[C@@H](CC(C)C)C(=O)NCC(N)=O)NC(=O)[C@H](CC(N)=O)NC(=O)[C@H](CCC(N)=O)NC(=O)[C@H]([C@@H](C)CC)NC(=O)[C@H](Cc2ccc(O)cc2)NC(=O)[C@@H](N)CSSC[C@@H](C(=O)N2CCC[C@H]2C(=O)N[C@@H](CC(C)C)C(=O)NCC(N)=O)NC(=O)[C@H](CC(N)=O)NC(=O)[C@H](CCC(N)=O)NC1=O [OXYTOCIN DIMER] | 6.4 | 0.5 | 13.8 | – | – | 1150 | 1.37 | ~10 | – | – | – | – | –
3 | CC[C@@H](C)[C@H]1NC(=O)[C@H](Cc2ccc(O)cc2)NC(=O)[C@@H](N)CSSC[C@@H](C(=O)N2CCC[C@@H]2C(=O)N[C@@H](CC(C)C)C(=O)NCC(N)=O)NC(=O)[C@H](CC(N)=O)NC(=O)[C@@H](CCC(N)=O)NC(=O)[C@H]([C@@H](C)CC)NC(=O)[C@@H](Cc2ccc(O)cc2)NC(=O)[C@H](N)CSSC[C@H](C(=O)N2CCC[C@H]2C(=O)N[C@H](CC(C)C)C(=O)NCC(N)=O)NC(=O)[C@@H](CC(N)=O)NC(=O)[C@H](CCC(N)=O)NC1=O | – | – | – | – | – | – | – | – | 231 | 3.47 | – | – | –
4 | CC[C@@H](C)[C@H]1NC(=O)CC2(CCCCC2)SSC[C@@H](C(=O)N2CCC[C@@H]2C(=O)N[C@@H](CC(C)C)C(=O)NCC(N)=O)NC(=O)[C@H](CC(N)=O)NC(=O)[C@H](CCC(N)=O)NC(=O)[C@H]([C@@H](C)CC)NC(=O)[C@H](Cc2ccc(O)cc2)NC(=O)[C@@H](N)CSSC[C@H](C(=O)N2CCC[C@@H]2C(=O)N[C@H](CCCN=C(N)N)C(=O)NCC(N)=O)NC(=O)[C@@H](CC(N)=O)NC(=O)[C@@H]([C@H](C)CC)NC(=O)[C@@H](Cc2ccccc2)NC1=O | – | – | – | – | – | – | – | – | 123 | 0.817 | 200 | – | –
5 | CC[C@H](C)[C@@H]1NC(=O)[C@H](Cc2ccc(O)cc2)NC(=O)[C@@H](N)CSSC[C@@H](C(=O)N2CCC[C@H]2C(=O)N[C@@H](CC(C)C)C(=O)NCC(N)=O)NC(=O)[C@H](CC(N)=O)NC(=O)[C@H](CCC(N)=O)NC1=O [OXYTOCIN] | 11.3 | 4.5 | 450 | 563 | – | 773 | 450 | 100 | 287 | 2.97 | 202 | 4.8 | 5
6 | CC[C@H](C)[C@@H]1NC(=O)CC2(CCCCC2)SSC[C@H](N)C(=O)N[C@@H](Cc2ccc(O)cc2)C(=O)N[C@@H]([C@@H](C)CC)C(=O)N[C@@H](CCC(N)=O)C(=O)N[C@@H](CC(N)=O)C(=O)N[C@H](C(=O)N2CCC[C@@H]2C(=O)N[C@@H](CC(C)C)C(=O)NCC(N)=O)CSSC[C@@H](C(=O)N2CCC[C@H]2C(=O)N[C@@H](CCCN=C(N)N)C(=O)NCC(N)=O)NC(=O)[C@H](CC(N)=O)NC(=O)[C@H]([C@@H](C)CC)NC(=O)[C@H](Cc2ccccc2)NC1=O | – | – | – | – | – | – | – | – | 162 | 0.7 | 217 | – | –
7 | CC[C@@H](C)[C@H]1NC(=O)CC2(CCCCC2)SSC[C@@H](C(=O)N2CCC[C@H]2C(=O)N[C@@H](CC(C)C)C(=O)NCC(N)=O)NC(=O)[C@H](CC(N)=O)NC(=O)[C@H](CCC(N)=O)NC(=O)[C@H]([C@@H](C)CC)NC(=O)[C@H](Cc2ccc(O)cc2)NC(=O)[C@@H](N)CSSC[C@@H](C(=O)N2CCC[C@H]2C(=O)N[C@@H](CCCN=C(N)N)C(=O)NCC(N)=O)NC(=O)[C@H](CC(N)=O)NC(=O)[C@H]([C@@H](C)CC)NC(=O)[C@H](Cc2ccccc2)NC1=O | 13.1 | 0 | 0.8 | 358 | 6.3 | 480 | 0.8 | – | – | – | – | – | –
